Test results reported in ChEMBL document CHEMBL2434854, “Synthesis and anticancer activity of some novel trifluoromethylquinolines carrying a biologically active benzenesulfonamide moiety” (Eur J Med Chem, 2013).

How the values were obtained:
Format in all cases: functional, cell-based
[1] = system: MDA-MB-231; test: Anticancer activity against human MDA-MB-231 cells after 48 hrs by SRB assay
In short: (§1)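 Cells seeded 10^4 cells/well and allowed to attach for 24 h, then exposed to compounds dissolved in DMSO at 10, 25, 50 and 100 μM, triplicate wells per concentration, for 48 h at 37 °C in 5% CO2. Fixed, stained 30 min with 0.4% (wt/vol) SRB in 1% acetic acid, washed four times with 1% acetic acid, dye recovered in Tris-EDTA, absorbance read. IC50 taken from survival curves; doxorubicin reference.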

[2] = system: HT-1080; test: Anticancer activity against human HT1080 cells after 48 hrs by SRB assay; details: HT-1080, 48 h; in short: as §1
[3] = system: LoVo; test: Anticancer activity against human LoVo cells after 48 hrs by SRB assay; in short: as §1
[4] = Anticancer activity against human […] cells after 48 hrs by SRB assay; in short: as §1
[5] = system: HepG2; test: Anticancer activity against human HepG2 cells after 48 hrs by SRB assay; in short: as §1
[6] = system: HeLa; test: Anticancer activity against human HeLa cells after 48 hrs by SRB assay; in short: as §1
[7] = Homo sapiens, MDA-MB-231, 48 h, read-out: IC50
[8] = Homo sapiens, LoVo, 48 h, read-out: IC50
[9] = Homo sapiens, 48 h, read-out: IC50
[10] = Homo sapiens, HepG2, 48 h, read-out: IC50
[11] = Homo sapiens, HeLa, 48 h, read-out: IC50

| Structure (SMILES) | IC50 [1, 7] [µM] | IC50 [2] [µM] | IC50 [3, 8] [µM] | IC50 [5, 10] [µM] | IC50 ([6]; hela) | IC50 [6, 11] [µM] | IC50 ([5]; hepg2) | IC50 ([3]; lovo) | IC50 ([1]; mda-mb-231) | IC50 [4, 9] [µM] | IC50 [4] |
| --- | --- | --- | --- | --- | --- | --- | --- | --- | --- | --- | --- |
| CC(=O)NS(=O)(=O)c1ccc(Nc2ccnc3cc(C(F)(F)F)ccc23)cc1 | 75.6 | 41.6 | 51.5 | 46 | Not Active |  |  |  |  | 64.2 |  |
| Cc1cc(C)nc(NS(=O)(=O)c2ccc(Nc3ccnc4cc(C(F)(F)F)ccc34)cc2)n1 | 36.2 | 32.8 | 44.3 |  |  | 32 | Not Active |  |  |  | Not Active |
| Cc1cc(C)nc(NS(=O)(=O)c2ccc(N/C(S)=N\c3ccnc4cc(C(F)(F)F)ccc34)cc2)n1 | 52.9 | 29.5 | 40.2 | 72.2 |  | 33 |  |  |  | 43.4 |  |
| COc1cccc2c1C(=O)c1c(O)c3c(c(O)c1C2=O)C[C@@](O)(C(=O)CO)C[C@@H]3O[C@H]1C[C@H](N)[C@H](O)[C@H](C)O1 [DOXORUBICIN] | 34 | 19.2 | 24.3 | 27.1 |  | 30.2 |  |  |  | 32.8 |  |
| O=S(=O)(Nc1ccccn1)c1ccc(Nc2ccnc3cc(C(F)(F)F)ccc23)cc1 | 18.4 | 41.8 | 20.2 | 46.1 |  | 44.8 |  |  |  | 30.4 |  |
| Cc1ccnc(NS(=O)(=O)c2ccc(Nc3ccnc4cc(C(F)(F)F)ccc34)cc2)n1 |  | 32.5 |  |  | Not Active |  | Not Active | Not Active | Not Active | 62.5 |  |
| COc1cc(NS(=O)(=O)c2ccc(Nc3ccnc4cc(C(F)(F)F)ccc34)cc2)nc(OC)n1 |  | 39.2 | 50.4 | 83.8 |  | 83.2 |  |  | Not Active | 37.9 |  |
| O=S(=O)(Nc1nccs1)c1ccc(Nc2ccnc3cc(C(F)(F)F)ccc23)cc1 | 90.8 | 40.3 |  |  |  | 70.8 | Not Active | Not Active |  | 66.1 |  |
| Cc1noc(NS(=O)(=O)c2ccc(Nc3ccnc4cc(C(F)(F)F)ccc34)cc2)c1C | 39.3 | 31.9 | 36 | 40.8 | Not Active |  |  |  |  | 53.1 |  |
| Cc1cc(NS(=O)(=O)c2ccc(Nc3ccnc4cc(C(F)(F)F)ccc34)cc2)on1 | 74.8 | 33.5 | 33.6 | 33.5 |  | 97.6 |  |  |  | 74.8 |  |
| N=C(N)NS(=O)(=O)c1ccc(Nc2ccnc3cc(C(F)(F)F)ccc23)cc1 | 28.8 | 49.8 | 24.7 |  |  | 41.3 | Not Active |  |  | 55.2 |  |
| NS(=O)(=O)c1ccc(N/C(S)=N\c2ccnc3cc(C(F)(F)F)ccc23)cc1 | 52.9 | 31 | 34.5 | 52.2 |  | 36.6 |  |  |  | 36.6 |  |
| NS(=O)(=O)c1ccc(Nc2ccnc3cc(C(F)(F)F)ccc23)cc1 | 34.4 | 56.1 | 26.6 | 50.8 |  | 61.2 |  |  |  | 79 |  |
| Nc1ccc(S(=O)(=O)Nc2ccnc3cc(C(F)(F)F)ccc23)cc1 | 30.9 | 29.6 | 53.6 | 93.1 |  | 46 |  |  |  | 29.2 |  |

Continued, in another order:

| IC50 [1, 7] [µM] | IC50 [2] [µM] | IC50 [3, 8] [µM] | IC50 [5, 10] [µM] | IC50 ([6]; hela) | IC50 [6, 11] [µM] | IC50 ([5]; hepg2) | IC50 ([3]; lovo) | IC50 ([1]; mda-mb-231) | Structure (SMILES) | IC50 [4, 9] [µM] | IC50 [4] |
| --- | --- | --- | --- | --- | --- | --- | --- | --- | --- | --- | --- |
| 52.1 | 29.5 | 76.7 | 76.7 |  | 53.8 |  |  |  | COc1cc(NS(=O)(=O)c2ccc(N/C(S)=N\c3ccnc4cc(C(F)(F)F)ccc34)cc2)nc(OC)n1 | 64.5 |  |
| 49.3 | 28 | 87.5 | 28 |  | 68.8 |  |  |  | O=S(=O)(Nc1ccccn1)c1ccc(N/C(S)=N\c2ccnc3cc(C(F)(F)F)ccc23)cc1 | 33.5 |  |
| 83 | 22.8 | 28.4 | 77.2 | Not Active |  |  |  |  | COc1ncnc(NS(=O)(=O)c2ccc(N/C(S)=N\c3ccnc4cc(C(F)(F)F)ccc34)cc2)c1OC | 81.8 |  |
| 27.9 | 27.7 | 67 | 36.8 | Not Active |  |  |  |  | Cc1noc(NS(=O)(=O)c2ccc(N/C(S)=N\c3ccnc4cc(C(F)(F)F)ccc34)cc2)c1C | 34 |  |
| 80.3 | 27.3 |  | 28.5 |  | 60.2 |  | Not Active |  | Cc1cc(NS(=O)(=O)c2ccc(N/C(S)=N\c3ccnc4cc(C(F)(F)F)ccc34)cc2)on1 | 60.2 |  |
| 45.2 | 29.1 | 34.7 | 42.1 | Not Active |  |  |  |  | O=S(=O)(Nc1ncccn1)c1ccc(N/C(S)=N\c2ccnc3cc(C(F)(F)F)ccc23)cc1 | 37.8 |  |
| 24.4 | 27.3 | 67.1 | 28.2 |  | 95.2 |  |  |  | O=S(=O)(Nc1nccs1)c1ccc(N/C(S)=N\c2ccnc3cc(C(F)(F)F)ccc23)cc1 | 27.2 |  |
|  | 24.3 | 23.9 | 33.5 |  | 23.9 |  |  | Not Active | N=C(N)NS(=O)(=O)c1ccc(N/C(S)=N\c2ccnc3cc(C(F)(F)F)ccc23)cc1 | 23.9 |  |
| 58.6 | 28.3 | 30 | 28.4 |  | 37.6 |  |  |  | CC(=O)NS(=O)(=O)c1ccc(N/C(S)=N\c2ccnc3cc(C(F)(F)F)ccc23)cc1 | 37.6 |  |
| 54.7 | 27.2 | 27.4 |  |  | 78.1 | Not Active |  |  | O=S(=O)(Nc1ncccn1)c1ccc(Nc2ccnc3cc(C(F)(F)F)ccc23)cc1 | 34.2 |  |
| 52.9 | 25.4 | 30.2 |  |  | 41 | Not Active |  |  | O=C(Nc1ccccc1)Nc1ccc(S(=O)(=O)Nc2ccnc3cc(C(F)(F)F)ccc23)cc1 | 24.5 |  |
| 49.4 | 26 | 39.9 | 66.1 | Not Active |  |  |  |  | COc1ncnc(NS(=O)(=O)c2ccc(Nc3ccnc4cc(C(F)(F)F)ccc34)cc2)c1OC | 36.9 |  |
| 52.8 | 25.8 | 56.8 | 82.6 |  | 34.1 |  |  |  | O=S(=O)(Nc1ccnn1-c1ccccc1)c1ccc(Nc2ccnc3cc(C(F)(F)F)ccc23)cc1 | 52.8 |  |
| 29.8 | 28.7 | 31 |  |  | 31 | Not Active |  |  | Cc1ccnc(NS(=O)(=O)c2ccc(N/C(S)=N\c3ccnc4cc(C(F)(F)F)ccc34)cc2)n1 | 31 |  |
| 18.4 | 17.9 | 19.7 | 27.6 |  | 35.3 |  |  |  | O=C(Nc1ccccc1)NS(=O)(=O)c1ccc(Nc2ccnc3cc(C(F)(F)F)ccc23)cc1 | 18.4 |  |
